Shown are actives, neighbours in structure and some others; about 2.2% of the full set was active somewhere.
TDP2 absorb = human TDP2 enzyme inhibitors, primary screen, biochemical, epi absorbance, recombinant enzyme; Tyrosyl-DNA phosphodiesterase 2 (Homo sapiens), O95551; T5PNP hydrolysis, p-nitrophenol absorbance 415 nm; inhibition, % at 12.8 µM; 370,000 compounds, 0.34% hits; AID 720702, 2013;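 active means inhibition above the mean of all tested compounds plus 3 SD, set per campaign, cut at about 25% in these data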
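System: recombinant human TDP2 / Amount: 120 nM TDP2 per well / Also added: 5 mM T5PNP chromogenic substrate / Doses: 12.8 µM single point, 1% DMSO / Incubation: 2 h at 37 °C / Detection: p-Nitrophenol epi absorbance / Evaluation: % inhibition relative to enzyme-containing and enzyme-free wells / Repeats: singlicate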
mABHD4 FP = ABHD4 inhibitors, primary screen, biochemical, fluorescence polarization, mouse | inhibition, % at 8.92 µM | (Lyso)-N-acylphosphatidylethanolamine lipase (Mus musculus), Q8VD66 | AID 720543, 2013 | purified mABHD4, FP-Rh probe fluorescence polarization | 370,000 compounds, 0.54% hits;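 active means inhibition exceeding the mean over every tested compound plus 3 SD, cut at about 30% in these data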
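Assay system: mABHD4 protein; medium: HEPES pH 7.0, NaCl, Pluronic buffer; dosing: 8.92 µM, single dose; schedule: 45 min + 60 min at 25 °C; signal: FP readout, ex 525 nm / em 598 nm; read-out: normalized percent inhibition of probe labeling; repeats: single replicate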
SIAE primary = human SIAE inhibitors, primary screen, biochemical, fluorescence polarization, FP-Rh probe, 1536-well HTS; inhibition, % at 9.66 µM; 370,000 compounds, 0.69% hits; AID 1053197, 2014; SIAE FP-Rh probe binding; Sialate O-acetylesterase (Homo sapiens), Q9HAT2;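 active means inhibition above a cutoff: mean of compounds within the control limits plus 3 SD of those, cut at about 17% in these data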
HTRA1 inh = HTRA1 serine protease inhibitors, primary screen, biochemical, fluorescence polarization, HTS. Q92743. recombinant HTRA1, FP-rhodamine activity-based probe. inhibition, % at 5.96 µM. 340,000 compounds, 0.5% hits; in the data active means inhibition above about 36%
Target sequence (Q92743 whole entry, looked up): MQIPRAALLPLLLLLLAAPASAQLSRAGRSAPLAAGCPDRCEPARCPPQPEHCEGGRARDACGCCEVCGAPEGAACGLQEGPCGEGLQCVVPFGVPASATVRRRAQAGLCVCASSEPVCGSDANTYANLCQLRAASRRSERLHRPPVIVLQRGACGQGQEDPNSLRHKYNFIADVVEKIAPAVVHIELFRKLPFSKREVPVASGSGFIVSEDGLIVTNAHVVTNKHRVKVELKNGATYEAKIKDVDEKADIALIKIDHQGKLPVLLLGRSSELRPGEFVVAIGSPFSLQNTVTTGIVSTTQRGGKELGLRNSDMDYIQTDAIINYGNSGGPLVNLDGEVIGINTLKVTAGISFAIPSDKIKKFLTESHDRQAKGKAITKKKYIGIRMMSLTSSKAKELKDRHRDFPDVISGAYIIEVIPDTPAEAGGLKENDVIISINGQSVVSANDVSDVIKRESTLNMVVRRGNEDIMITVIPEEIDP
LEDGF integ inh = blockers of LEDGF/p75-dependent integrase strand transfer – biochemical, TR-FRET, high throughput, primary screen | HIV-1 integrase (with human LEDGF/p75) | TR-FRET IN-LEDGF/p75 DNA integration, Eu/Cy5 | inhibition, % at 3.7 µM | 370,000 compounds, 0.64% hits | AID 743269, 2014;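 active means inhibition above the screen-wide mean plus 3 SD, cut at about 13% in these data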;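 further: signal is the Cy5 over europium emission ratio at 671 and 618 nm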
TCR-CD3 inh = inhibitors of human TCR-CD3 interaction, primary screen, biochemical, fluorescence, TAMRA-labeled TCR probe; T-cell receptor (TCR); 360,000 compounds, 0.37% hits; inhibition, % at 9.4 µM; in the data active means inhibition above about 19%;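 further: recombinant mutant TCR 2C K166C tagged with TAMRA read by polarization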
ABHD4 confirm = ABHD4 inhibitors, retest, confirmation, biochemical, fluorescence polarization, mouse. shares compounds with mABHD4 FP. 1,800 compounds, 55% hits. inhibition, % at 8.92 µM. AID 720658, 2013. purified mABHD4, FP-Rh probe fluorescence polarization;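 active means mean inhibition across replicates above the hit cutoff set in the primary screen, cut at about 30% in these data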
Hits are given with their value; i = inactive; nt = no result given; + = active, no number.

SMILES	TDP2 absorb	mABHD4 FP	SIAE primary	HTRA1 inh	LEDGF integ inh	TCR-CD3 inh	ABHD4 confirm
O=S1(=O)c2ccccc2N=NN1Cc1ccc(Cl)cc1	i	45.6	i	i	i	i	54.0
O=C(O)c1cc(NN=Nc2cccc([N+](=O)[O-])c2)cc([N+](=O)[O-])c1	i	69.0	i	i	i	i	73.2
c1ccc(CSc2nnc(-c3cccnc3)o2)cc1	i	i	i	i	i	i	nt
O=C1NN(c2cccc(Br)c2)C(=O)/C1=C\c1ccccc1	i	37.2	i	i	i	i	i
Oc1ccc(NC(=S)Nc2ccc(F)cc2)cc1	i	33.3	i	i	i	i	i
CCOc1cc(/C=N\NC(=O)c2ccc(C)nc2)ccc1OC(=O)c1ccc(F)cc1	i	i	i	i	i	i	nt
Cc1ccc(C(=O)NC2CCCC2)cc1S(=O)(=O)N1CCCCC1	i	i	i	i	i	i	nt
COc1cc(CNc2ccc3[nH]c(=O)[nH]c3c2)ccc1OCc1ccccc1	i	29.6	i	i	i	i	i
COc1cc(/C=N/NC(=O)c2ccc(Cn3cc([N+](=O)[O-])cn3)o2)cc(Br)c1O	i	i	i	i	i	i	nt
CC(C)(C)c1cc(NCCCn2ccnc2)n2ncc(-c3ccc(Cl)cc3)c2n1	i	i	i	i	i	i	nt
CC1=NN(c2ccccc2)C(=O)/C1=C/C=C/c1ccccc1	i	i	i	i	i	i	nt
COc1cccc(OCC(O)CN2CCN(c3ccccc3)CC2)c1 (configuration not stated)	i	i	i	i	i	i	nt
Cc1cccc(OCCCN2CCC(C(O)(c3ccccc3)c3ccccc3)CC2)c1	i	i	i	nt	i	i	nt
C/C(O)=C\c1nc2ccccc2oc1=O	i	37.4	i	i	i	i	i
CC1CCCN(S(=O)(=O)c2ccc(C(=O)Nc3nnc(C4CC4)o3)cc2)C1 (configuration not stated)	i	i	i	i	i	i	nt
CCN(CC)S(=O)(=O)c1ccc(N2CCOCC2)c(NC(=O)c2cccc3c(=O)c(C)c(-c4ccccc4)oc23)c1	i	32.6	i	i	i	i	37.5
S=c1[nH]nc(-c2ccc(Cl)cc2)n1/N=C/C=C/c1ccco1	i	31.0	i	nt	i	i	i
CN1CCS/C1=C/C=C1\SC(=S)N(CC(=O)O)C1=O	i	i	i	i	i	i	nt
COc1ccc(OC)c(N(C(=O)c2ccco2)C(C(=O)NC2CCCC2)c2cc(OC)c(OC)c(OC)c2)c1 (configuration not stated)	i	i	i	i	i	i	nt
CCCCN1C(=O)/C(=C/C=C2\SCCN2C)SC1=S	i	32.8	i	i	i	i	i
COc1ccc(N2COC3c4cccc5cccc(c45)C32)cc1 (configuration not stated)	i	42.6	i	i	i	i	i
CSc1ccc(C(c2c(C(=O)O)[nH]c3ccccc23)c2c(C(=O)O)[nH]c3ccccc23)cc1	i	46.2	i	i	i	i	60.5
COc1ccc2c(c1OC)C(=O)OC2	i	i	i	i	i	i	nt
CC(C)(C)NC(=O)c1ccc2c(c1)CCO2	i	i	i	i	i	i	nt
O=C(O)c1cc(NN=Nc2ccc(Br)cc2)cc([N+](=O)[O-])c1	i	67.7	i	i	i	i	67.2
SMILES	TDP2 absorb	mABHD4 FP	SIAE primary	HTRA1 inh	LEDGF integ inh	TCR-CD3 inh	ABHD4 confirm
C[C@H]1[C@@H](OC(=O)Nc2ccccc2F)CC[C@@]23CCCN2C(=O)CCC[C@@H]13	i	i	i	nt	i	nt	nt
CCCOc1cccc(OCC(=O)Nc2nc3ccccc3[nH]2)c1	i	31.2	i	i	i	i	i
COc1ccc2c(COC(=O)CCS(=O)(=O)c3ccc(C)cc3)cc(=O)oc2c1	i	i	i	i	i	i	nt
Cc1cccc(N2C(=O)SC(N(C)c3ccccc3)C2=O)c1 (configuration not stated)	i	64.3	i	i	i	i	i
CON1C(=O)C(=O)N(OC)C2CCCCC21 (configuration not stated)	i	i	i	i	i	i	nt
CC1CCN(C(=O)COC(=O)c2ccc(=O)n(Cc3ccccc3)n2)CC1	i	i	i	i	i	i	nt
Cc1ccccc1-c1nnc2n1N=C(c1ccc(O)c(O)c1)CS2	i	31.6	i	nt	i	nt	i
O=C(O)c1ccccc1C(=O)c1ccc(N2CCCC2)c([N+](=O)[O-])c1	i	i	i	i	i	i	nt
CCOc1ccc(-n2c(C)cc(/C=N\NC(=O)CC(=O)NC3CCCCC3)c2C)cc1	i	i	i	i	i	i	nt
CSc1ccc(CNc2ccc(Cl)cc2)cc1	i	+	i	i	i	i	i
NNC(=O)c1cc(-c2ccc(N)cc2)nc2ccc(Br)cc12	i	39.8	i	nt	i	i	i
Cc1cccc2c1c1ccc3c(c1n2C)C(=O)C=CC3=O	i	48.4	i	i	i	i	71.3
CN(CC(=O)Nc1cccc(F)c1)C(=O)c1ccccc1CCc1ccccc1	i	36.0	i	i	i	i	i
O=C(O)c1cc(NN=Nc2cccc(S(=O)(=O)O)c2)cc([N+](=O)[O-])c1	i	38.8	i	i	i	i	35.5
COc1ccc(S(=O)(=O)NNC(=O)C(=O)NNc2ccccn2)cc1	i	31.0	i	i	i	i	i
COc1ccc(-c2sc3ccccc3c2-c2ccc(OCCN3CCCCC3)cc2)cc1	i	i	i	i	i	i	nt
CC(OC(=O)c1ccc(NC(=O)CC#N)cc1)C(=O)NCCC1=CCCCC1 (configuration not stated)	i	i	i	i	i	i	nt
COc1ccc(NC(=S)Nc2ccc3cn[nH]c3c2)cc1	i	i	i	i	i	i	nt
CCOc1ccc(CNC(=S)N/N=C\c2ccc([N+](=O)[O-])cc2)cc1	i	i	i	i	i	i	nt
NC(=S)N/N=C1\c2ccccc2-c2c(C(=O)O)cccc21	i	41.9	i	i	i	i	47.1
Cc1ccnc(NC(=S)N2CCC(Nc3cccc(C(F)(F)F)c3)CC2)c1	i	i	i	nt	i	nt	nt
COc1ccc(CN2CCC[C@]3(N[C@H](c4ccccc4)[C@@H]4C(=O)N(Cc5ccccc5)C(=O)[C@@H]43)C2=O)cc1	i	i	i	i	i	i	nt

Screening data deposited in PubChem by The Scripps Research Institute Molecular Screening Center.
